Source: ChEMBL document CHEMBL2375329, “A diazen-1-ium-1,2-diolate analog of 7-azabenzobicyclo[2.2.1]heptane: synthesis, nitric oxide and nitroxyl release, in vitro hemodynamic, and anti-hypertensive studies” (Bioorg Med Chem Lett, 2013)

Key:
[1] = Induction of nitric oxide release in phosphate buffer solution after 1.5 hrs by Griess method relative to control; type: physicochemical
In short: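 Test compound at 5.0×10^-2 mM was incubated in phosphate buffer pH 7.4 at 37 °C for 1.5 h. NO was estimated indirectly as nitrite by the Griess reaction. % nitrite is based on a theoretical maximum of 2 mol NO/mol compound, mean of n = 3.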

[2] = Induction of HNO release in phosphate buffer saline after 48 hrs by phosphine-trapping based LC-MS assay relative to control; type: physicochemical
In short: (§1)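 Test compound (20 µM final) was incubated in PBS pH 7.4 containing 7.5% DMSO with a phosphine HNO trap (1 mM final) and 4-hydroxybenzophenone internal standard (5.05 µM), in a sealed vial at 37 °C for 2 h or 48 h. The reaction was quenched with H2O2, dried, and redissolved in methanol. HNO-derived amide was quantified by ESI-negative LC-MS against a standard curve. % is of a theoretical 1 mol HNO/mol, mean of triplicates.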

[3] = Induction of HNO release in phosphate buffer saline after 2 hrs by phosphine-trapping based LC-MS assay relative to control; type: physicochemical; in short: as §1
[4] = Induction of nitric oxide release in phosphate buffer solution after 2 to 4 hrs by Griess method relative to control; type: physicochemical
In short: (§2)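 Test compound at 5.0 × 10^-2 mM in PBS pH 7.4 at 37 °C for 2 or 4 h. Nitrite formed from NO was quantified by the Griess reaction and expressed as % of a theoretical maximum of 2 mol NO/mol compound; mean of n = 3.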

Mus musculus [5] = assay: Antihypertensive activity in C57 black mouse assessed as diastolic blood pressure at 13.7 to 60.345 umol/kg, po after 1 hr (reference value: 85.5 +/- 12.6 mmHg); type: functional, Artery
Mus musculus [6] = assay: Antihypertensive activity in C57 black mouse assessed as diastolic blood pressure at 13.7 to 60.345 umol/kg, po after 3 hrs (reference value: 77.2 +/- 11.3 mmHg); type: functional, Artery
Heart [7] = assay: Ionotropic activity in C57BL/6 mouse heart assessed as rate of relaxation at 100 uM after 20 mins by hemodynamic analysis (reference value: -3318 +/- 161 cmH2O/ms); type: functional
In short: (§3)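 Isolated C57BL/6 mouse hearts perfused retrogradely (Langendorff) at constant pressure (90 cm H2O) with 95% O2/5% CO2-aerated Krebs-Henseleit buffer at 37 °C. After 20 min stabilization, hearts were perfused with compound at 10 or 100 µM for 20 min. Measured: heart rate, rates of contraction and relaxation, LVDP and coronary flow. Comparison to baseline; mean ± SEM, n = 4.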

Heart [8] = assay: Ionotropic activity in C57BL/6 mouse heart assessed as increase in coronary flow rate at 10 uM after 20 mins by hemodynamic analysis relative to control; type: functional; in short: as §3
[9] = Induction of nitric oxide release in phosphate buffer solution after 4 hrs by Griess method relative to control; type: physicochemical; in short: as §2
Heart [10] = assay: Ionotropic activity in C57BL/6 mouse heart assessed as coronary flow rate at 100 uM after 20 mins by hemodynamic analysis (reference value: 2.62 +/- 0.1 ml/min); type: functional; in short: as §3
Mus musculus [11] = assay: Effect on cardiac hemodynamic parameter in C57 black mouse assessed as heart rate at 13.7 to 60.345 umol/kg, po after 3 hrs (reference value: 448 +/- 72 bpm); type: functional
[12] = Ratio of IPA/No half life to compound half life in phosphate buffered saline at pH 7.4; type: physicochemical; details: buffer
Heart [13] = assay: Positive ionotropic activity in C57BL/6 mouse heart assessed as left ventricular developing pressure at 100 uM after 20 mins by hemodynamic analysis (reference value: 169 +/- 2 cmH2O); type: functional; in short: as §3
Mus musculus [14] = assay: Antihypertensive activity in C57 black mouse assessed as diastolic blood pressure at 13.7 to 60.345 umol/kg, po after 6 hrs (reference value: 85.3 +/- 11.5 mmHg); type: functional, Artery
Heart [15] = assay: Ionotropic activity in C57BL/6 mouse heart assessed as heart rate at 100 uM after 20 mins by hemodynamic analysis (reference value: 342 +/- 11 bpm); type: functional; in short: as §3
Mus musculus [16] = assay: Antihypertensive activity in C57 black mouse assessed as systolic blood pressure at 13.7 to 60.345 umol/kg, po after 1 hr (reference value: 126.5 +/- 9.4 mmHg); type: functional, Artery
Mus musculus [17] = assay: Antihypertensive activity in C57 black mouse assessed as systolic blood pressure at 13.7 to 60.345 umol/kg, po after 6 hrs (reference value: 126.2 +/- 7.2 mmHg); type: functional, Artery
Mus musculus [18] = assay: Antihypertensive activity in C57 black mouse assessed as mean blood pressure at 13.7 to 60.345 umol/kg, po after 1 hr (reference value: 106 +/- 11 mmHg); type: functional
Mus musculus [19] = assay: Effect on cardiac hemodynamic parameter in C57 black mouse assessed as heart rate at 13.7 to 60.345 umol/kg, po after 3 hrs (reference value: 439 +/- 73 bpm); type: functional
Heart [20] = assay: Ionotropic activity in C57BL/6 mouse heart assessed as increase in rate of contraction at 10 uM after 20 mins by hemodynamic analysis relative to control; type: functional; in short: as §3
Heart [21] = assay: Positive ionotropic activity in C57BL/6 mouse heart assessed as increase in left ventricular developing pressure at 10 uM after 20 mins by hemodynamic analysis relative to control; type: functional; in short: as §3
Mus musculus [22] = assay: Antihypertensive activity in C57 black mouse assessed as systolic blood pressure at 13.7 to 60.345 umol/kg, po after 3 hrs (reference value: 118.3 +/- 6.1 mmHg); type: functional, Artery
Mus musculus [23] = assay: Effect on cardiac hemodynamic parameter in C57 black mouse assessed as heart rate at 13.7 to 60.345 umol/kg, po after 1 hr (reference value: 449 +/- 40 bpm); type: functional
[24] = Half life of the compound in phosphate buffered saline at 300 uM after 24 hrs at pH 7.4 by diazeniumdiolate chromophore-based UV-Vis spectrophotometric analysis; type: physicochemical
In short: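 Compound at 300 µM final (added from 6 mM DMSO stock; 5% DMSO final) in pH 7.4 phosphate buffer, stirred at 37 °C for 0-24 h. Spectra scanned at 200-400 nm over time. Decay of the diazeniumdiolate absorbance at 259 nm was fitted as first order by linear regression of ln(At − A∞) versus time, and t1/2 = ln2/k.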

Mus musculus [25] = assay: Antihypertensive activity in C57 black mouse assessed as mean blood pressure at 13.7 to 60.345 umol/kg, po after 6 hrs (reference value: 105.7 +/- 9.3 mmHg); type: functional
Mus musculus [26] = assay: Antihypertensive activity in C57 black mouse assessed as mean blood pressure at 13.7 to 60.345 umol/kg, po after 3 hrs (reference value: 97.5 +/- 8.7 mmHg); type: functional
Heart [27] = assay: Ionotropic activity in C57BL/6 mouse heart assessed as increase in rate of relaxation at 10 uM after 20 mins by hemodynamic analysis relative to control; type: functional; design: scale not given: the % may be the effect or the level left; in short: as §3
Heart [28] = assay: Ionotropic activity in C57BL/6 mouse heart assessed as rate of contraction at 100 uM after 20 mins by hemodynamic analysis (reference value: 4178 +/- 141 cmH2O/ms); type: functional; in short: as §3
Heart [29] = assay: Ionotropic activity in C57BL/6 mouse heart assessed as decrease in heart rate at 10 uM after 20 mins by hemodynamic analysis relative to control; type: functional; design: scale not given: the % may be the effect or the level left; in short: as §3
[30] = Induction of nitric oxide release in phosphate buffer solution after 2 hrs by Griess method relative to control; type: physicochemical; in short: as §2
[31] = Induction of HNO release in phosphate buffer saline after 2 to 4 hrs by phosphine-trapping based LC-MS assay relative to control; type: physicochemical
In short: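 HNO trapping assay. Test compound at 20 µM with phosphine trap at 1 mM and 4-hydroxybenzophenone internal standard at 5.05 µM, in PBS pH 7.4 containing 7.5% DMSO, sealed, 37 °C. Quenched with H2O2, then dried and redissolved in methanol. HNO-derived amide quantified by ESI-negative LC-MS against a standard curve (0.2-10 µg/mL). Result is % of 1 mol HNO/mol compound; mean of triplicates.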

## CC(C)N[N+]([O-])=N[O-].[Na+]
[1]
  Activity: 62%
[2]
  Activity: 5.1%
[3]
  Activity: 5.4%

## CN(N=O)c1ccc(C#N)cc1
[4]
  Activity: 100%

## [Na+].[O-]/N=[N+](/[O-])N1C2CCC1c1ccccc12
Mus musculus [5]
  Activity: 70.6 mmHg
Mus musculus [6]
  Activity: 75.4 mmHg
Heart [7]
  Activity: -3945 cmH2O/ms
Heart [8]
  Activity: 53%
[9]
  Activity: 21.5%
Heart [10]
  Activity: 3.92 mL/min
Mus musculus [11]
  Activity: 554 bpm
[12]
  Ratio: 7.7
Heart [13]
  Activity: 213 cmH2O
[2]
  Activity: 20.2%
Mus musculus [14]
  Activity: 87.2 mmHg
Heart [15]
  Activity: 307 bpm
Mus musculus [16]
  Activity: 105.5 mmHg
Mus musculus [17]
  Activity: 128.9 mmHg
Mus musculus [18]
  Activity: 82.3 mmHg
Mus musculus [19]
  Activity: 466 bpm
Heart [20]
  Activity: 30%
Heart [21]
  Activity: 24%
Mus musculus [22]
  Activity: 106.5 mmHg
Mus musculus [23]
  Activity: 605 bpm
[24]
  half-life at 300 µM: 17.8 min
Mus musculus [25]
  Activity: 101.1 mmHg
Mus musculus [26]
  Activity: 85.8 mmHg
Heart [27]
  Activity: 9%
Heart [28]
  Activity: 5547 cmH2O/ms
[3]
  Activity: 22.3%
Heart [29]
  Activity: 22%
[30]
  Activity: 19%

## CN(c1ccc(C#N)cc1)N(O)N=O
[31]
  Activity: 100%
[24]
  half-life at 300 µM: 11 min

## [Na+].[Na+].[O-][N+]([O-])=NO [ANGELI'S SALT]
[9]
  Activity: 20.8%
[2]
  Activity: 85.7%
[3]
  Activity: 85.9%
[30]
  Activity: 21.3%
